# From ChEMBL document CHEMBL1149910, “2-(6-aryl-3(Z)-hexen-1,5-diynyl)anilines as a new class of potent antitubulin agents” (J Med Chem, 2008)
# The source made the active and inactive calls. The calls are words filed in the database; no cut-off is given here.
# Experiments:
# MDA-MB-231 [1] = assay: Effect on microtubule depolymerization in human MDA-MB-231 cells assessed as disorganized microtubule cytoskeleton at 3.6 uM after 2 hrs relative to control; type: functional, cell-based
# Procedure, shortened: (§1)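 MDA-MB-231/ATCC cells grown on glass coverslips (1 × 10⁴ cells) for 24 h, then exposed to 3.6, 9, 18, 27 or 36 µM at 37 °C for 2 h. Fixed in 4% paraformaldehyde, permeabilized with Triton X-100, and immunostained for α-tubulin and ninein with DAPI counterstain. Interphase microtubule networks compared with untreated cells by confocal microscopy.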
# MDA-MB-231 [2] = assay: Effect on regrowth of depolymerized microtubule in human MDA-MB-231 cells after drug withdrawal; type: functional, cell-based; details: TDE = time-dependent effect
# Procedure, shortened: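 MDA-MB-231/ATCC cells on coverslips were treated at 36 µM in DMEM for 2 h at 37 °C, with nocodazole 20 µM and colchicine 5 µM as controls. Drug was then washed out with PBS and cells incubated in prewarmed DMEM at 37 °C. Cells were fixed at set time points and immunostained for α-tubulin and ninein with DAPI counterstain.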
# MDA-MB-231 [3] = assay: Effect on microtubule depolymerization in human MDA-MB-231 cells at 27 uM after 2 hrs; type: functional, cell-based; procedure, shortened: as §1
# [4] = Inhibition of bovine tubulin polymerization; set-up: species or system Bos taurus
# Procedure, shortened: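 Purified bovine tubulin incubated at 37 °C in buffer containing 20% glycerol and 1 mM GTP, with test compound at 3.6–36 µM. Polymerization followed kinetically by the increase in fluorescence. Colchicine and paclitaxel served as controls.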
# HL-60 = assay: Cytotoxicity against human HL60 cells; type: functional
# Procedure, shortened: (§2)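 Tested in the NCI in vitro antitumor screening protocol across a tumor cell line panel. GI₅₀ is the concentration producing a 50% reduction in cell growth.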
# K562 [5] = assay: Cytotoxicity against human K562 cells; type: functional; procedure, shortened: as §2
# SR = assay: Cytotoxicity against human SR cells; type: functional; procedure, shortened: as §2
# EKVX = assay: Cytotoxicity against human EKVX cells; type: functional; procedure, shortened: as §2
# HOP-62 = assay: Cytotoxicity against human HOP62 cells; type: functional; procedure, shortened: as §2
# NCI-H322M = assay: Cytotoxicity against human NCI-H322M cells; type: functional; procedure, shortened: as §2
# LOX IMVI = assay: Cytotoxicity against human LOXIMVI cells; type: functional; procedure, shortened: as §2
# M14 = assay: Cytotoxicity against human M14 cells; type: functional; procedure, shortened: as §2
# SK-MEL-2 = assay: Cytotoxicity against human SK-MEL2 cells; type: functional
# Procedure, shortened: (§3)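 Tested in the NCI in vitro antitumor screening protocol against human tumour cell lines.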
# SK-MEL-28 = assay: Cytotoxicity against human SK-MEL28 cells; type: functional; procedure, shortened: as §3
# IGROV-1 = assay: Cytotoxicity against human IGROV1 cells; type: functional; procedure, shortened: as §2
# OVCAR-3 = assay: Cytotoxicity against human OVCAR-3 cells; type: functional; procedure, shortened: as §2
# OVCAR-5 = assay: Cytotoxicity against human OVCAR5 cells; type: functional; procedure, shortened: as §2
# A498 = assay: Cytotoxicity against human A498 cells; type: functional; procedure, shortened: as §2
# CAKI-1 = assay: Cytotoxicity against human CAKI1 cells; type: functional; procedure, shortened: as §2
# UO-31 = assay: Cytotoxicity against human UO31 cells; type: functional
# Procedure, shortened: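 NCI in vitro antitumor screening protocol; GI50 taken as the concentration giving 50% reduction in cell growth.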
# DU-145 = assay: Cytotoxicity against human DU145 cells; type: functional; procedure, shortened: as §2
# NCI/ADR-RES = assay: Cytotoxicity against human NCI/ADR-RES cells; type: functional; procedure, shortened: as §2
# Hs-578T = assay: Cytotoxicity against human HS578T cells; type: functional; procedure, shortened: as §2
# MDA-MB-435 = assay: Cytotoxicity against human MDA-MB-435 cells; type: functional; procedure, shortened: as §2
# K562 [6] = assay: Cell cycle arrest in human K562 cells assessed as accumulation at G0/G1 phase at 50 uM after 24 hrs by flow cytometry; type: functional
# Procedure, shortened: (§4)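 K-562 human leukemia cells were grown in RPMI 1640 with 10% fetal calf serum, glutamine and penicillin/streptomycin at 37 °C in 5% CO₂. Cells were exposed to compound at 50 µM for 24 h, then pelleted and PBS-washed. They were fixed in ice-cold ethanol for 30 min, treated with 1 mg/mL RNase A at 37 °C for 30 min, and stained with propidium iodide and Triton X-100 for 30 min at room temperature in the dark. Per-phase and sub-G1 percentages came from flow cytometry gating.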
# K562 [7] = assay: Cell cycle arrest in human K562 cells assessed as accumulation at G2/M phase at 50 uM after 24 hrs by flow cytometry; type: functional; procedure, shortened: as §4
# MDA-MB-231 [8] = assay: Cell cycle arrest in human MDA-MB-231 cells assessed as accumulation of 2N cells at 3.6 uM after 24 hrs by flow cytometry; type: functional
# MDA-MB-231 [9] = assay: Cell cycle arrest in human MDA-MB-231 cells assessed as accumulation at sub-G1 phase at 27.0 uM after 24 hrs by flow cytometry; type: functional
# MDA-MB-231 [10] = assay: Cell cycle arrest in human MDA-MB-231 cells assessed as accumulation of 4N cells at 3.6 uM after 24 hrs by flow cytometry; type: functional
# MDA-MB-231 [11] = assay: Cell cycle arrest in human MDA-MB-231 cells assessed as accumulation of 4N cells at 9.0 uM after 24 hrs by flow cytometry; type: functional
# MDA-MB-231 [12] = assay: Cell cycle arrest in human MDA-MB-231 cells assessed as accumulation of >4N cells at 18.0 uM after 24 hrs by flow cytometry; type: functional
# MDA-MB-231 [13] = assay: Cell cycle arrest in human MDA-MB-231 cells assessed as accumulation of 2N cells at 3.6 uM after 72 hrs by flow cytometry; type: functional
# MDA-MB-231 [14] = assay: Cell cycle arrest in human MDA-MB-231 cells assessed as accumulation of 4N cells at 3.6 uM after 72 hrs by flow cytometry; type: functional
# MDA-MB-231 [15] = assay: Cell cycle arrest in human MDA-MB-231 cells assessed as accumulation of 4N cells at 36.0 uM after 72 hrs by flow cytometry; type: functional
# MDA-MB-231 [16] = assay: Cell cycle arrest in human MDA-MB-231 cells assessed as accumulation of >4N cells at 27.0 uM after 72 hrs by flow cytometry; type: functional
# MDA-MB-231 [17] = assay: Cell cycle arrest in human MDA-MB-231 cells assessed as accumulation of >4N cells at 36.0 uM after 72 hrs by flow cytometry; type: functional
# [18] = read-out: LC50 (the source's name)
smiles,measurement,setting,value
Nc1ccccc1C#C/C=C\C#Cc1ccccc1C(F)(F)F,Activity,MDA-MB-231 [1],Active
same,Activity,MDA-MB-231 [2],tde
same,Activity,MDA-MB-231 [3],Active
same,IC50,[4],9 µM
same,GI50,HL-60,0.358 µM
same,TGI,HL-60,> 100 µM
same,CC50,HL-60; [18],> 100 µM
same,GI50,K562 [5],1 µM
same,TGI,K562 [5],0.845 µM
same,CC50,K562 [5]; [18],62.7 µM
same,GI50,SR,0.247 µM
same,TGI,SR,0.691 µM
same,CC50,SR; [18],> 100 µM
same,GI50,EKVX,0.358 µM
same,TGI,EKVX,12.4 µM
same,CC50,EKVX; [18],40.4 µM
same,GI50,HOP-62,0.77 µM
same,TGI,HOP-62,26.1 µM
same,CC50,HOP-62; [18],69.5 µM
same,GI50,NCI-H322M,12.1 µM
same,TGI,NCI-H322M,27.9 µM
same,CC50,NCI-H322M; [18],64.4 µM
same,GI50,LOX IMVI,0.499 µM
same,TGI,LOX IMVI,10.5 µM
same,CC50,LOX IMVI; [18],46.2 µM
same,GI50,M14,0.372 µM
same,TGI,M14,13.2 µM
same,CC50,M14; [18],49.4 µM
same,TGI,SK-MEL-2,26.5 µM
same,CC50,SK-MEL-2; [18],67.2 µM
same,TGI,SK-MEL-28,30.1 µM
same,CC50,SK-MEL-28; [18],80.2 µM
same,GI50,IGROV-1,0.349 µM
same,TGI,IGROV-1,31.1 µM
same,CC50,IGROV-1; [18],> 100 µM
same,GI50,OVCAR-3,0.63 µM
same,TGI,OVCAR-3,0.959 µM
same,CC50,OVCAR-3; [18],24.1 µM
same,GI50,OVCAR-5,1.35 µM
same,TGI,OVCAR-5,7.02 µM
same,CC50,OVCAR-5; [18],37.5 µM
same,GI50,A498,0.973 µM
same,TGI,A498,13.1 µM
same,CC50,A498; [18],40.7 µM
same,GI50,CAKI-1,0.351 µM
same,TGI,CAKI-1,13.2 µM
same,CC50,CAKI-1; [18],38 µM
same,GI50,UO-31,3.06 µM
same,TGI,UO-31,25.1 µM
same,CC50,UO-31; [18],94.9 µM
same,GI50,DU-145,3.08 µM
same,TGI,DU-145,18.4 µM
same,CC50,DU-145; [18],48.5 µM
same,GI50,NCI/ADR-RES,0.249 µM
same,TGI,NCI/ADR-RES,0.68 µM
same,CC50,NCI/ADR-RES; [18],28.5 µM
same,GI50,Hs-578T,0.501 µM
same,TGI,Hs-578T,28.9 µM
same,CC50,Hs-578T; [18],> 100 µM
same,GI50,MDA-MB-435,0.398 µM
same,Activity,K562 [6],6.7%
same,Activity,K562 [7],73.9%
same,Activity,MDA-MB-231 [8],9.5%
same,Activity,MDA-MB-231 [9],24.7%
same,Activity,MDA-MB-231 [10],35.6%
same,Activity,MDA-MB-231 [11],33.6%
same,Activity,MDA-MB-231 [12],35.1%
same,Activity,MDA-MB-231 [13],23.3%
same,Activity,MDA-MB-231 [14],19.2%
same,Activity,MDA-MB-231 [15],14.5%
same,Activity,MDA-MB-231 [16],12.8%
same,Activity,MDA-MB-231 [17],9.7%
